Assay results: PubChem BioAssay AID540295 (The Scripps Research Institute Molecular Screening Center, 2011)
Among all 360,000 compounds or so, about 1,700 (0.47%) were called active. The sample holds actives, similar compounds and a random draw of the others, so the mix is not that of the screen.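 Rule for the calls: active = inhibition above its plate's cutoff, the mean of tested wells on that plate plus 3 SD (cut at about 29% in these data); inactive = the rest.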

The compounds below were run against Melanocortin receptor 4 (Homo sapiens) (UniProt P32245) (assay: blockers of MC4R Gs-cAMP response – cell-based, TR-FRET, antagonist arm of biased-ligand search, primary screen (AID 540295;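 note: 0% = Melanotan II alone and 100% = Melanotan II plus saturating MCL0020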)). Settings: MC4R-expressing cells, MTII-stimulated cAMP, LANCE TR-FRET; at 6.5 µM; hits give high values.
Sequence of Melanocortin receptor 4 (Homo sapiens) (P32245 whole entry, looked up): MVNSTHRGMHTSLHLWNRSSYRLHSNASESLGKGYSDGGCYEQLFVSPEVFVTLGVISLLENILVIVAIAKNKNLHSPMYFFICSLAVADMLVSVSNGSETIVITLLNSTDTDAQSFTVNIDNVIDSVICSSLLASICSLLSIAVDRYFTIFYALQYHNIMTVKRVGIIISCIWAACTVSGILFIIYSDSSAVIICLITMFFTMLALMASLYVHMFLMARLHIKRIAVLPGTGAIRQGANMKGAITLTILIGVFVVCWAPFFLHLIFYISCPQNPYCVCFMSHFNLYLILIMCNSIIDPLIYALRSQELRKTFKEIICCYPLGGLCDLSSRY
Summary of the method: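 System: U2OS-MC4R stable cell line; Technique: Eu-cAMP/anti-cAMP TR-FRET, emission 671 nm; Repeats: single well per compound; Also added: Melanotan II; Dosing: one concentration, 6.5 µM nominal; Schedule: 30-min compound, 1-h challenge, 1-h detection, room temperature.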
For `O=C(COc1ccc(-n2cnnn2)cc1)Nc1ccccc1Cl`, the inhibition was -4.5% (inactive). With `Cc1c(CCC(=O)O)c(=O)oc2c(C)c(OCc3ccccc3Cl)ccc12` the inhibition was 17.1% (inactive). `CN(CC(=O)NC1CCCC1)S(=O)(=O)c1cnc[nH]1` was tested, and the inhibition was -1.7% (inactive). For `CN(C)C(CNC(=O)CCCOc1ccccc1)c1ccco1` (centres undefined), the inhibition was 29.7% (active). In the case of `CCCC/C(C)=N/NC(=O)NC1CCCCC1`, the inhibition was 6.08% (inactive). `Cc1ccc(OCC(=O)Nc2ccc(NC(=O)c3cccs3)cc2)c(C)c1` was tested, and the inhibition was 29.7% (active). For `Cc1ccc(S(=O)(=O)N(C)CC(=O)OCC(=O)Nc2ccccc2)cc1`, the inhibition was 34.1% (active). In the case of `N#Cc1ccc(OCC(=O)Nc2nc(-c3ccccn3)cs2)cc1`, the inhibition was -1.39% (inactive). `O=C(CSc1nc(Nc2ccccc2)nc(N2CCOCC2)n1)Nc1cc(Cl)ccc1O` was tested, and the inhibition was -4.1% (inactive). With `CCOCc1nnc(NC(=O)CCS(=O)(=O)Cc2ccccc2)s1` the inhibition was 4.21% (inactive). For `O=C(Cn1nnc2ccccc2c1=O)Nc1cc(C(F)(F)F)ccc1N1CCOCC1`, the inhibition was 30.3% (active). In the case of `CCCc1cc(=O)[nH]c(SCC(=O)Nc2ccc(C(=O)Nc3ccccc3OC)cc2)n1`, the inhibition was 10.3% (inactive). For `NC(=O)c1ccc(NC(=O)COC(=O)C(Cc2ccccc2)NC(=O)c2ccccc2)cc1` (centres undefined), the inhibition was 11% (inactive). With `COc1ccc(Nc2ncc(F)c(N3CCOCC3)n2)cc1` the inhibition was -0.86% (inactive). For `COc1ccc(Cl)cc1NC(=O)NCC1CCN(Cc2ccccc2F)CC1`, the inhibition was 3.98% (inactive). For `CCCCOc1ccc(C(=O)N/C(=C/C=C/c2ccccc2)C(=O)N2CCOCC2)cc1`, the inhibition was 3.43% (inactive). With `COC(=O)C1=C(C)N(C)C(=O)NC1c1ccc([N+](=O)[O-])o1` (centres undefined) the inhibition was -8.39% (inactive). `Cc1ccc(NS(=O)(=O)c2ccc(C)c(NC(=O)COc3ccc4ccccc4c3)c2)c(C)c1` was tested, and the inhibition was 31.4% (active). `COC(=O)c1ccc(Sc2ccc(F)cc2)c(N)c1` was tested, and the inhibition was -11.2% (inactive). In the case of `O=C(COC(=O)Cn1cnc2ccccc2c1=O)NCc1ccccc1Cl`, the inhibition was 10.8% (inactive). For `O=C(CCNC(=O)C1CCN(S(=O)(=O)c2ccccc2)CC1)NC1CC1`, the inhibition was 8.45% (inactive). `CCOC(=O)CSc1nc(C)c(Oc2ccc(Cl)cc2Cl)c(=O)[nH]1` was tested, and the inhibition was 5.59% (inactive). With `O=C(Nc1nnc(Cc2ccccc2)s1)c1cnccn1` the inhibition was 20.4% (inactive). For `O=c1c2cc(Br)ccc2nc(-c2cccc(Cl)c2)n1O`, the inhibition was 2.37% (inactive). In the case of `Cn1c(=O)c2c(nc(N3CCCCCC3)n2CC(O)COc2ccc(Cl)cc2)n(C)c1=O` (centres undefined), the inhibition was 19.6% (inactive). `CC(=O)c1ccccc1NC(=O)COC(=O)C1COc2ccccc2O1` (centres undefined) was tested, and the inhibition was 16.3% (inactive). For `COc1ccc(S(=O)(=O)N2CCOC2CNC(=O)C(=O)NCc2ccc(F)cc2)cc1` (centres undefined), the inhibition was 5.37% (inactive). With `C/C(=N\OCC(=O)Nc1ccc(Br)cc1)c1cccs1` the inhibition was -1.35% (inactive). For `COc1ccc(CCNC(=O)CCCCCNC(=O)N2CCn3c2nc2ccccc23)cc1OC`, the inhibition was 2.13% (inactive). In the case of `COc1ccc(CSc2nc(N3CCOCC3)c3c(c2C#N)CC(C)(C)OC3)cc1`, the inhibition was 19% (inactive). With `COc1ccc(/C=N/n2c(C)cc(C)cc2=O)cc1` the inhibition was 5.08% (inactive). For `CCN(C(=O)CSc1ncnc2sccc12)c1c(N)n(Cc2ccccc2)c(=O)[nH]c1=O`, the inhibition was -1.83% (inactive). With `CC(NC(=O)COc1ccccc1)C(=O)NC1=NCCS1` (centres undefined) the inhibition was 0.52% (inactive). In the case of `COc1ccccc1N(CC(=O)Nc1c(C)n(C)n(-c2ccccc2)c1=O)S(=O)(=O)c1ccccc1`, the inhibition was -1.81% (inactive). For `CCN1CCN(c2nc(Nc3cc(OC)ccc3OC)nc(Nc3cc(OC)ccc3OC)n2)CC1`, the inhibition was 12.3% (inactive). In the case of `COc1ccc(CCNC(=O)CN2C(=O)COc3ccc(S(=O)(=O)N4CCCC4)cc32)cc1OC`, the inhibition was 3.63% (inactive). In the case of `O=C(OCC(=O)N1CCCCCC1)c1cnc(Cl)c(Cl)c1`, the inhibition was 30.5% (active). In the case of `CC(=O)C1(C)N(O)C(C)(C)C(c2cccs2)=[N+]1[O-]` (centres undefined), the inhibition was -4.35% (inactive). In the case of `CC(Sc1ccc(S(=O)(=O)N2CCN(C)CC2)cn1)C(=O)NC1CCCC(C)C1C` (centres undefined), the inhibition was -2.08% (inactive). `COc1ccc(CCNC(=O)COC(=O)c2cnc(Cl)c(Cl)c2)cc1` was tested, and the inhibition was 39.7% (active). For `Cc1nnc(SCC(=O)N2CCOCC2)[nH]c1=O`, the inhibition was 2.07% (inactive). `O=C(N[C@@H](Cc1ccccc1)C(=O)OCc1ccccc1)c1nc[nH]c1C(=O)N[C@@H](Cc1ccccc1)C(=O)OCc1ccccc1` was tested, and the inhibition was 10.8% (inactive). With `CSc1nnc2c(n1)OC(c1ccsc1)N(C(C)=O)c1ccccc1-2` (centres undefined) the inhibition was 3.07% (inactive). `CC(=O)c1cccc(NC(=O)C2CCCN(S(=O)(=O)c3cccc4nonc34)C2)c1` (centres undefined) was tested, and the inhibition was 0.67% (inactive). `Cc1ccc(S(=O)(=O)NC(C(=O)N2CCOCCOCCOCCOCC2)c2ccccc2)cc1` (centres undefined) was tested, and the inhibition was -0.07% (inactive). In the case of `COc1ccc(CCN=C2SCC(=O)N2C)cc1OC`, the inhibition was 10.4% (inactive). `NC(=O)COc1ccc(C23CC4CC(CC(C4)C2)C3)cc1` was tested, and the inhibition was -2.25% (inactive). `COc1ccccc1C(=O)NC(CCSC)C(=O)NNC(=O)c1csc(N2CCOCC2)n1` (centres undefined) was tested, and the inhibition was 14.9% (inactive). For `COc1ccc(Cc2cc(-c3ccc(F)cc3)n[nH]c2=O)cc1`, the inhibition was 9.23% (inactive). With `Brc1c(CSc2nncc3ccccc23)nc2ccccn12` the inhibition was 0.34% (inactive). With `O=C1C(Cl)=C(Oc2ccccc2)C(=O)c2ccccc21` the inhibition was 93.5% (active). With `CN(CC(=O)NCC(c1ccccc1)N1CCCC1)S(=O)(=O)c1ccc(Cl)cc1` (centres undefined) the inhibition was -2.78% (inactive). In the case of `CCN(CCCNC(=O)C1CCN(S(=O)(=O)c2cnc[nH]2)CC1)c1ccccc1`, the inhibition was 17.3% (inactive). For `CCCC(C(=O)n1nc(C)cc1C)C(NS(=O)(=O)c1ccc(C)cc1)c1ccccc1` (centres undefined), the inhibition was 34.4% (active). For `CC(C)Oc1c(Br)cc(Br)cc1/C=N/NC(N)=S`, the inhibition was 31.4% (active). In the case of `COc1ccc(/C=N/OCC(=O)N(Cc2ccccc2)c2ccccc2C(=O)O)cc1`, the inhibition was 32.2% (active). With `Cc1cccc(CS(=O)(=O)c2ncc(Cl)c(C(=O)Nc3ccc(F)cc3)n2)c1` the inhibition was 12.4% (inactive). In the case of `O=[N+]([O-])c1ccc(Oc2ccc(F)cc2Br)c2ccncc12`, the inhibition was 2.28% (inactive). `O=C(N/N=C\C1CC=CCC1)c1ccc(Br)o1` (centres undefined) was tested, and the inhibition was 6.38% (inactive). For `CN(C)CCN1CCN(c2cc(-c3cccc(Cl)c3)nc3ccnn23)CC1`, the inhibition was 3.3% (inactive). `CC(C)N(c1ccccc1)c1ncnc(NCCC(=O)O)c1[N+](=O)[O-]` was tested, and the inhibition was 9.58% (inactive). `CC(CNc1ccc([N+](=O)[O-])c2cccnc12)Nc1c([N+](=O)[O-])cc(C(F)(F)F)cc1[N+](=O)[O-]` (centres undefined) was tested, and the inhibition was 7.59% (inactive). For `Cc1ccc(S(=O)(=O)N2CCCC2C(=O)NCc2ccco2)cc1` (centres undefined), the inhibition was -0.46% (inactive). In the case of `Cc1ccc(OCC(=O)Nc2cccc3c2CCCC3)cc1C`, the inhibition was 5.28% (inactive). `COc1ccc(NC(=O)/C(Cl)=C(/Cl)S(=O)Cc2ccc(C)cc2)cn1` (centres undefined) was tested, and the inhibition was 57.8% (active). `Cc1ccc(C)c(NC2=NCC(=O)N2c2ccc3c(c2)OCCO3)c1` was tested, and the inhibition was -2.27% (inactive). In the case of `CCC1CCCCN1C(=S)Nc1ccc(S(=O)(=O)Nc2ncccn2)cc1` (centres undefined), the inhibition was -1.16% (inactive). In the case of `CCOc1ccccc1Oc1cn[nH]c1-c1ccc(OC)cc1O`, the inhibition was 2.19% (inactive). In the case of `O=C1c2ccccc2C(=O)N1CCc1nn[nH]n1`, the inhibition was 14.6% (inactive). With `CCOC(=O)c1cc(C)nc(S(C)(=O)=O)c1C#N` the inhibition was 38.7% (active). With `Cc1c(Cl)cccc1NC(=S)NCC(O)c1ccccc1` (centres undefined) the inhibition was 3.92% (inactive). In the case of `CCN1CCN(C(=O)CN(C)S(=O)(=O)c2ccc(OC)cc2)CC1`, the inhibition was 9.54% (inactive). With `CSc1ncnc2c1ncn2CCCNCC(C)c1ccccc1` (centres undefined) the inhibition was 0.11% (inactive). For `CC(=O)c1ccc(S(=O)(=O)Nc2ccc(-c3ccc4nncn4n3)cc2)cc1`, the inhibition was 4.19% (inactive). `CCCCOC(=O)CNc1nnc(SCC(=O)OCC)[nH]c1=O` was tested, and the inhibition was 60.6% (active). In the case of `Cc1cc(C)cc(Oc2c(C(F)(F)F)oc3cc(OCC(=O)O)ccc3c2=O)c1`, the inhibition was -2.27% (inactive). `CS/C(=C\C(=O)c1ccco1)Nc1ccccc1Cl` was tested, and the inhibition was 12.1% (inactive). With `CCn1c2ccccc2c2cc(NC(=S)N3CCOCC3)ccc21` the inhibition was -0.62% (inactive). For `COC(=O)C[C@H]1C[C@@H]2c3cc(N(C)C)ccc3O[C@@H]2[C@H](CO)O1`, the inhibition was 13% (inactive). `CCOC(=O)c1c(-c2ccccc2)oc2cc(Br)c(O)c(C=O)c12` was tested, and the inhibition was 93% (active). With `S=C(Cc1ccc(Cl)cc1)N1CCOCC1` the inhibition was 2.15% (inactive). For `COc1ccc(NC(=O)C2Cc3c(-c4ccc5c(c4)OCO5)ccnc3O2)cn1` (centres undefined), the inhibition was -23.9% (inactive). With `CCc1c(C)[nH]c(=S)c(C#N)c1C` the inhibition was 14.3% (inactive). For `O=C(O)c1ccc2c(=O)n3c(nc2c1)/C(=C/c1ccc(Cl)c([N+](=O)[O-])c1)CC3`, the inhibition was 0.52% (inactive). `CCOC(=O)C(C)n1cnc2sc(C)c(C)c2c1=O` (centres undefined) was tested, and the inhibition was 31.2% (active). `C=CCn1c(=S)[nH]c2scc(-c3ccco3)c2c1=O` was tested, and the inhibition was 29.6% (active). In the case of `Cc1coc2cc3oc(=O)c(CCC(=O)O)c(C)c3cc12`, the inhibition was 4.19% (inactive). With `C=CCn1c(SCC(=O)c2c(N)n(C)c(=O)n(C)c2=O)nc2sc(CC)cc2c1=O` the inhibition was 8.69% (inactive). For `CC(CCc1ccccc1)NC(=O)c1cnc(Cl)c(Cl)c1` (centres undefined), the inhibition was 9.38% (inactive).
